Test results reported in ChEMBL document CHEMBL4118033, “Total Synthesis, Configuration Assignment, and Cytotoxic Activity Evaluation of Protulactone A” (J Nat Prod, 2017).
Calls of active or inactive are those of the source. The rule behind the calls is not given here.

Key:
Type in all cases: functional, cell-based
[1] = tested on: IGROV-1; assay: Antiproliferative activity against human IGROV1 cells at 10 uM incubated for 48 hrs by sulforhodamine B assay
Summary of the method: (§1)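 Run by the NCI Developmental Therapeutics Program (Division of Cancer Treatment and Diagnosis) as part of the NCI60 human tumour cell line panel screen. Each compound was tested at a single dose of 10 μM. Results are reported as one-dose mean graphs.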

[2] = tested on: M14; assay: Antiproliferative activity against human M14 cells at 10 uM incubated for 48 hrs by sulforhodamine B assay; summary of the method: as §1
[3] = tested on: MCF7; assay: Antiproliferative activity against human MCF7 cells at 10 uM incubated for 48 hrs by sulforhodamine B assay; summary of the method: as §1
[4] = tested on: HT-29; assay: Antiproliferative activity against human HT-29 cells at 10 uM incubated for 48 hrs by sulforhodamine B assay; summary of the method: as §1
[5] = tested on: SN12C; assay: Antiproliferative activity against human SN12C cells at 10 uM incubated for 48 hrs by sulforhodamine B assay; summary of the method: as §1
[6] = tested on: A549; assay: Antiproliferative activity against human A549/ATCC cells at 10 uM incubated for 48 hrs by sulforhodamine B assay; summary of the method: as §1
[7] = tested on: UO-31; assay: Antiproliferative activity against human UO31 cells at 10 uM incubated for 48 hrs by sulforhodamine B assay
Summary of the method: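 Run by the NCI Developmental Therapeutics Program (Division of Cancer Treatment and Diagnosis) as part of the NCI60 human tumour cell line panel. Each compound was tested in vitro at a single dose of 10 μM, and the data are reported as one-dose mean graphs across the panel.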

[8] = tested on: HOP-92; assay: Antiproliferative activity against human HOP92 cells at 10 uM incubated for 48 hrs by sulforhodamine B assay; summary of the method: as §1
[9] = tested on: LOX IMVI; assay: Antiproliferative activity against human LOXIMVI cells at 10 uM incubated for 48 hrs by sulforhodamine B assay; summary of the method: as §1
[10] = tested on: SF-539; assay: Antiproliferative activity against human SF539 cells at 10 uM incubated for 48 hrs by sulforhodamine B assay; summary of the method: as §1
[11] = tested on: MOLT-4; assay: Antiproliferative activity against human MOLT4 cells at 10 uM incubated for 48 hrs by sulforhodamine B assay; summary of the method: as §1
[12] = tested on: NCI-H460; assay: Antiproliferative activity against human NCI-H460 cells at 10 uM incubated for 48 hrs by sulforhodamine B assay; summary of the method: as §1
[13] = tested on: HCC 2998; assay: Antiproliferative activity against human HCC2998 cells at 10 uM incubated for 48 hrs by sulforhodamine B assay; summary of the method: as §1
[14] = tested on: CCRF-CEM; assay: Antiproliferative activity against human CCRF-CEM cells at 10 uM incubated for 48 hrs by sulforhodamine B assay; summary of the method: as §1
[15] = tested on: BT-549; assay: Antiproliferative activity against human BT549 cells at 10 uM incubated for 48 hrs by sulforhodamine B assay; summary of the method: as §1
[16] = tested on: DU-145; assay: Antiproliferative activity against human DU145 cells at 10 uM incubated for 48 hrs by sulforhodamine B assay; summary of the method: as §1
[17] = tested on: A498; assay: Antiproliferative activity against human A498 cells at 10 uM incubated for 48 hrs by sulforhodamine B assay; summary of the method: as §1

| Structure (SMILES) | Activity [1] | Activity [2] | Activity [3] | Activity [4] | Activity [5] | Activity [6] | Activity [7] | Activity [8] | Activity [9] | Activity [10] | Activity [11] | Activity [12] | Activity [13] | Activity [14] | Activity [15] | Activity [16] | Activity [17] |
| --- | --- | --- | --- | --- | --- | --- | --- | --- | --- | --- | --- | --- | --- | --- | --- | --- | --- |
| CC(=O)O[C@@H](C)[C@@H]1O[C@@H]2CC(=O)O[C@@H]2[C@H]1O | inactive | inactive | inactive | inactive | inactive | inactive | inactive | inactive | inactive | inactive | inactive | inactive | inactive | inactive | inactive | inactive | inactive |
| CC(=O)O[C@H](C)[C@H]1O[C@H]2CC(=O)O[C@H]2[C@@H]1O | inactive | inactive | inactive | inactive | inactive | inactive | inactive | inactive | inactive | inactive | inactive | inactive | inactive | inactive | inactive | inactive | inactive |
| CC(=O)O[C@H](C)[C@@H]1O[C@@H]2CC(=O)O[C@@H]2[C@H]1O | inactive | inactive | inactive | inactive | inactive | inactive | inactive | inactive | inactive | inactive | inactive | inactive | inactive | inactive | inactive | inactive | inactive |
| CC(=O)O[C@@H](C)[C@H]1O[C@H]2CC(=O)O[C@H]2[C@@H]1O | inactive | inactive | inactive | inactive | inactive | inactive | inactive | inactive | inactive | inactive | inactive | inactive | inactive | inactive | inactive | inactive | inactive |
| O=C(/C=C/c1ccccc1)O[C@H](c1ccccc1)[C@@H]1O[C@@H]2CC(=O)O[C@@H]2[C@H]1O | Active | Active | Active | Active | Active | Active | Active | Active | Active | Active | Active | Active | Active | Active | Active | Active | Active |
| O=C1C[C@H]2O[C@H]([C@H](O)c3ccccc3)[C@H](O)[C@H]2O1 | Active | Active | Active | Active | Active | Active | Active | Active | Active | Active | Active | Active | Active | Active | Active | Active | Active |
| O=C1C[C@H]2O[C@H]([C@@H](O)c3ccccc3)[C@H](O)[C@H]2O1 | Active | Active | Active | Active | Active | Active | Active | Active | Active | Active | Active | Active | Active | Active | Active | Active | Active |
